Tests used:
Assay type in all cases: functional
HOP-92 = assay: Cytotoxicity against human HOP92 cells after 48 hrs by SRB assay; conditions: HOP-92, 48 h
How it was run: (§1)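 Five-dose NCI-60 panel screen: cells grown in RPMI 1640 with 5% FBS and 2 mM L-glutamine, preincubated 24 h at 37 °C, 5% CO2. Five 10-fold dilutions, 0.01–100 µM, applied for 48 h. Fixed with cold TCA (10% final), stained with 0.4% SRB, absorbance read at 515 nm. GI50, TGI and LC50 were taken from log concentration versus % growth curves using time-zero plates.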

NCI-H226 = assay: Cytotoxicity against human NCI-H226 cells after 48 hrs by SRB assay; conditions: NCI-H226, 48 h; how it was run: as §1
SF-295 = assay: Cytotoxicity against human SF295 cells after 48 hrs by SRB assay; conditions: SF-295, 48 h; how it was run: as §1
COLO 205 = assay: Cytotoxicity against human COLO205 cells after 48 hrs by SRB assay; conditions: COLO 205, 48 h; how it was run: as §1
UACC-257 = assay: Cytotoxicity against human UACC257 cells after 48 hrs by SRB assay; conditions: UACC-257, 48 h
How it was run: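 Cells were grown in RPMI 1640 with 5% FBS and 2 mM L-glutamine, then held 24 h at 37 °C and 5% CO2 before dosing. TCA-fixed time-zero plates were kept. Compound was dissolved in DMSO and given at five 10-fold dilutions for 48 h. Cells were fixed with cold TCA (10% final), stained with 0.4% SRB and read at 515 nm. GI50, TGI and LC50 came from Ti/Tz/control growth formulas.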

OVCAR-5 = assay: Cytotoxicity against human OVCAR5 cells after 48 hrs by SRB assay; conditions: OVCAR-5, 48 h; how it was run: as §1
DU-145 = assay: Cytotoxicity against human DU145 cells after 48 hrs by SRB assay; conditions: DU-145, 48 h; how it was run: as §1
SF-539 = assay: Cytotoxicity against human SF539 cells after 48 hrs by SRB assay; conditions: SF-539, 48 h; how it was run: as §1
NCI-H322M = assay: Cytotoxicity against human NCI-H322M cells after 48 hrs by SRB assay; how it was run: as §1
KM12 = assay: Cytotoxicity against human KM12 cells after 48 hrs by SRB assay; conditions: KM12, 48 h; how it was run: as §1
MDA-MB-468 = assay: Cytotoxicity against human MDA-MB-468 cells after 48 hrs by SRB assay; conditions: MDA-MB-468, 48 h; how it was run: as §1
[1] = read-out: LC50 (the source's name)
[2] = read-out: pLC50 (the source's name) (converted)

Nc1cc(Br)c(-c2nnc(CCC(=O)c3nc4ccccc4[nH]3)o2)c(Br)c1
GI50 (HOP-92): 0.501 µM | CC50 (HOP-92; [1]): > 100 µM | TGI (HOP-92; read-out: TGI): 19.9 µM | CC50 (HOP-92; [2]): > 100 µM | TGI (HOP-92; read-out: pTGI (converted)): 20 µM | GI50 (NCI-H226): 22.4 µM | CC50 (NCI-H226; [1]): > 100 µM | TGI (NCI-H226; read-out: TGI): > 100 µM | CC50 (NCI-H226; [2]): > 100 µM | TGI (NCI-H226; read-out: pTGI): > 100 µM | GI50 (SF-295): 9.77 µM | CC50 (SF-295; [1]): > 100 µM | TGI (SF-295; read-out: TGI): 35.6 µM | CC50 (SF-295; [2]): > 100 µM | TGI (SF-295; read-out: pTGI (converted)): 35.5 µM | GI50 (COLO 205): 11.7 µM | CC50 (COLO 205; [1]): 80.1 µM | TGI (COLO 205; read-out: TGI): 30.8 µM | CC50 (COLO 205; [2]): 79.4 µM | TGI (COLO 205; read-out: pTGI (converted)): 30.9 µM | GI50 (UACC-257): 7.59 µM | CC50 (UACC-257; [1]): > 100 µM | TGI (UACC-257; read-out: TGI): > 100 µM | CC50 (UACC-257; [2]): > 100 µM | TGI (UACC-257; read-out: pTGI): > 100 µM | GI50 (OVCAR-5): 29.5 µM | LC50 (OVCAR-5; read-out: LC50): > 100 µM | TGI (OVCAR-5; read-out: TGI): > 100 µM | LC50 (OVCAR-5; read-out: pLC50 (converted)): > 100 µM | TGI (OVCAR-5; read-out: pTGI): > 100 µM | GI50 (DU-145): 5.37 µM | LC50 (50% lethal concentration) (DU-145; read-out: LC50): > 100 µM | TGI (DU-145; read-out: TGI): 53.5 µM | LC50 (50% lethal concentration) (DU-145; read-out: pLC50 (converted)): > 100 µM | TGI (DU-145; read-out: pTGI (converted)): 53.7 µM | GI50 (SF-539): 17.4 µM | CC50 (SF-539; [1]): > 100 µM | TGI (SF-539; read-out: TGI): 60.8 µM | CC50 (SF-539; [2]): > 100 µM | TGI (SF-539; read-out: pTGI (converted)): 60.3 µM | GI50 (NCI-H322M): 8.13 µM | CC50 (NCI-H322M; [1]): > 100 µM | TGI (NCI-H322M; read-out: TGI): > 100 µM | CC50 (NCI-H322M; [2]): > 100 µM | TGI (NCI-H322M; read-out: pTGI): > 100 µM | GI50 (KM12): 3.72 µM | CC50 (KM12; [1]): > 100 µM | TGI (KM12; read-out: TGI): 18 µM | CC50 (KM12; [2]): > 100 µM | TGI (KM12; read-out: pTGI (converted)): 18.2 µM | GI50 (MDA-MB-468): 1.95 µM | LC50 (MDA-MB-468; read-out: LC50): > 100 µM | TGI (MDA-MB-468; read-out: TGI): 6.97 µM | LC50 (MDA-MB-468; read-out: pLC50 (converted)): > 100 µM | TGI (MDA-MB-468; read-out: pTGI (converted)): 6.92 µM

Reference: ChEMBL document CHEMBL2157987, “Benzimidazole bearing oxadiazole and triazolo-thiadiazoles nucleus: design and synthesis as anticancer agents” (2012)
